Experimental data taken from ChEMBL document CHEMBL5390273, “Discovery of a Hydroxylamine-Based Brain-Penetrant EGFR Inhibitor for Metastatic Non-Small-Cell Lung Cancer” (J Med Chem, 2023).
The source made the active and inactive calls. No cut-off for these calls is given here.

Legend:
[1] = Mutagenicity in Salmonella typhimurium TA98 at 5 to 100 uM incubated for 96 hrs in presence of rat liver S9 fraction by Ames fluctuation assay; assay type: toxicity, subcellular; conditions: salmonella enterica subsp. enterica serovar typhimurium, s9, 96 h, dose 5-100 µM
How it was run: (§1)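 Fluctuation format in 384-well plates at 37 °C for 96 h. Tested at 5, 10, 50 and 100 μM, 48 replicates per concentration, with and without rat liver S9. Revertant wells counted when OD430/OD570 > 1.0, compared with control by one-tailed Fisher's exact test. Parallel bacterial cytotoxicity test (OD650) at 0.6–100 μM, with growth below 60% of control flagged as cytotoxic.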

[2] = Mutagenicity in Salmonella typhimurium TA98 at 5 to 100 uM incubated for 96 hrs by Ames fluctuation assay; assay type: toxicity; conditions: salmonella enterica subsp. enterica serovar typhimurium, dose 5-100 µM; how it was run: as §1
[3] = Mutagenicity in Salmonella typhimurium TA1535 at 5 to 100 uM incubated for 96 hrs by Ames fluctuation assay; assay type: toxicity; conditions: salmonella enterica subsp. enterica serovar typhimurium, dose 5-100 µM; how it was run: as §1
[4] = Mutagenicity in Salmonella typhimurium TA100 at 5 to 100 uM incubated for 96 hrs by Ames fluctuation assay; assay type: toxicity; conditions: salmonella enterica subsp. enterica serovar typhimurium, dose 5-100 µM; how it was run: as §1
[5] = Mutagenicity in Salmonella typhimurium TA1535 at 5 to 100 uM incubated for 96 hrs in presence of rat liver S9 fraction by Ames fluctuation assay; assay type: toxicity, subcellular; conditions: salmonella enterica subsp. enterica serovar typhimurium, s9, 96 h, dose 5-100 µM; how it was run: as §1
[6] = Mutagenicity in Salmonella typhimurium TA1537 at 5 to 100 uM incubated for 96 hrs in presence of rat liver S9 fraction by Ames fluctuation assay; assay type: toxicity, subcellular; conditions: salmonella enterica subsp. enterica serovar typhimurium, s9, 96 h, dose 5-100 µM; how it was run: as §1
[7] = Mutagenicity in Salmonella typhimurium TA100 at 5 to 100 uM incubated for 96 hrs in presence of rat liver S9 fraction by Ames fluctuation assay; assay type: toxicity, subcellular; conditions: salmonella enterica subsp. enterica serovar typhimurium, s9, 96 h, dose 5-100 µM; how it was run: as §1
[8] = Unbound brain-to-plasma concentration ratio in Han Wistar rat at 10 mg/kg,po and measured after 16 hrs by LC-MS/MS analysis; assay type: ADME, organism-based; conditions: read-out: K(p,uu,brain)
[9] = Mutagenicity in Salmonella typhimurium TA1537 at 5 to 100 uM incubated for 96 hrs by Ames fluctuation assay; assay type: toxicity; conditions: salmonella enterica subsp. enterica serovar typhimurium, dose 5-100 µM; how it was run: as §1
[10] = Dissociation constant, pKa of compound by pH-metric titration method; assay type: physicochemical
[11] = tested on: HCC827; experiment: Antitumor activity against human luciferase tagged HCC827 cells xenografted in intracranial PDX BALB/c mouse model assessed as tumor regression at 10 mg/kg,po BID for 21 days by Bioluminescence imaging analysis; assay type: functional, organism-based; conditions: time 21.0 day
How it was run: (§2)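 Female BALB/c nude mice given 3 × 10^5 HCC827-luc cells in 2 μL RPMI1640 into the right forebrain under anesthesia. Randomized on day 20 after inoculation, n = 10 per group. Dosed PO b.i.d. at 12 h intervals for 21 days in 1% methylcellulose, with vehicle control. Biweekly IVIS imaging 10 min after IP D-luciferin, plus biweekly body weight. Day-21 means compared by unpaired two-tailed t-test.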

[12] = Metabolic stability in human hepatocytes assessed as metabolite formation at 10 uM incubated for 4 hrs by UHPLC-MS/MS analysis; assay type: ADME, cell-based, Hepatocyte
How it was run: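 Human hepatocytes at 1.0 × 10^6 cells/mL incubated with compound at 10 μM for 0, 120 and 240 min at 37 °C. Quenched with 2 volumes of acetonitrile, centrifuged at 16,000g for 15 min, and supernatant analyzed by UHPLC-MS/MS.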

[13] = Toxicity in intracranial PDX BALB/c mouse model xenografted with human luciferase tagged HCC827 cells assessed as adverse clinical effects at 10 mg/kg,po BID for 21 days; assay type: organism-based; conditions: in vivo, 504 h, time 21 day; how it was run: as §2
[14] = Toxicity in intracranial PDX BALB/c mouse model xenografted with human luciferase tagged HCC827 cells assessed as body weight loss at 10 mg/kg,po BID for 21 days; assay type: organism-based; conditions: in vivo, 504 h, time 21 day; how it was run: as §2
[15] = Mutagenicity in Salmonella typhimurium TA1535 at 5 to 50 uM incubated for 96 hrs by Ames fluctuation assay; assay type: toxicity; conditions: salmonella enterica subsp. enterica serovar typhimurium, dose 5-50 µM; how it was run: as §1
[16] = Genotoxicity in Chinese hamster CHO-K1 cells at 8 to 1000 uM incubated for 24 hrs by micronucleus test; assay type: toxicity, cell-based, Cricetulus griseus; conditions: cho-k1, 24 h, dose 8-1000 µM
How it was run: (§3)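 CHO-K1 cells, 96-well format, exposed to 8–1000 μM for either 4 h at 37 °C with rat liver S9 or 24 h at 37 °C without S9. Micronuclei detected by high-content fluorescence imaging. Positive controls were cyclophosphamide 7.2 μM and mitomycin C 0.3 μM. One-tailed two-sample equal-variance t-test.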

[17] = Mutagenicity in Salmonella typhimurium TA1537 at 5 to 50 uM incubated for 96 hrs by Ames fluctuation assay; assay type: toxicity; conditions: salmonella enterica subsp. enterica serovar typhimurium, dose 5-50 µM; how it was run: as §1
[18] = Genotoxicity in Chinese hamster CHO-K1 cells at 8 to 1000 uM incubated for 4 hrs in presence of rat liver S9 fraction by micronucleus test; assay type: toxicity, subcellular, Cricetulus griseus; conditions: s9, 4 h, dose 8-1000 µM; how it was run: as §3
[19] = Mutagenicity in Salmonella typhimurium TA100 at 5 to 50 uM incubated for 96 hrs by Ames fluctuation assay; assay type: toxicity; conditions: salmonella enterica subsp. enterica serovar typhimurium, dose 5-50 µM; how it was run: as §1
[20] = Mutagenicity in Salmonella typhimurium TA1537 at 5 to 50 uM incubated for 96 hrs in presence of rat liver S9 fraction by Ames fluctuation assay; assay type: toxicity, subcellular; conditions: salmonella enterica subsp. enterica serovar typhimurium, s9, 96 h, dose 5-50 µM; how it was run: as §1
[21] = Mutagenicity in Salmonella typhimurium TA98 at 5 to 50 uM incubated for 96 hrs by Ames fluctuation assay; assay type: toxicity; conditions: salmonella enterica subsp. enterica serovar typhimurium, dose 5-50 µM; how it was run: as §1
[22] = AUC (0 to infinity) in BALB/c mouse at 3 mg/kg, iv and measured upto 24 hrs by LC-MS/MS analysis; assay type: ADME, organism-based; set-up: dose 3 mg/kg, time < 24 hrs, route iv; conditions: in vivo
How it was run: (§4)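 Female BALB/c nude mice or male Sprague-Dawley rats, 6–8 weeks old, n = 3 per route. IV by tail vein in DMSO:10% captisol in saline 1:99. PO by gavage in 1% methylcellulose. […] Assayed by LC-MS/MS, non-compartmental PK, mean ± SD.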

[23] = AUC (0 to infinity) in Sprague-Dawley rat at 2 mg/kg, iv and measured upto 24 hrs by LC-MS/MS analysis; assay type: ADME, organism-based; set-up: dose 2 mg/kg, time < 24 hrs, route iv; conditions: in vivo; how it was run: as §4
[24] = Mutagenicity in Salmonella typhimurium TA98 at 5 to 50 uM incubated for 96 hrs in presence of rat liver S9 fraction by Ames fluctuation assay; assay type: toxicity, subcellular; conditions: salmonella enterica subsp. enterica serovar typhimurium, s9, 96 h, dose 5-50 µM; how it was run: as §1
[25] = Mutagenicity in Salmonella typhimurium TA1535 at 5 to 50 uM incubated for 96 hrs in presence of rat liver S9 fraction by Ames fluctuation assay; assay type: toxicity, subcellular; conditions: salmonella enterica subsp. enterica serovar typhimurium, s9, 96 h, dose 5-50 µM; how it was run: as §1
[26] = AUC (0 to infinity) in BALB/c mouse at 30 mg/kg, po and measured upto 24 hrs by LC-MS/MS analysis; assay type: ADME, organism-based; set-up: dose 30 mg/kg, time < 24 hrs, route po; conditions: in vivo; how it was run: as §4
[27] = Mutagenicity in Salmonella typhimurium TA100 at 5 to 50 uM incubated for 96 hrs in presence of rat liver S9 fraction by Ames fluctuation assay; assay type: toxicity, subcellular; conditions: salmonella enterica subsp. enterica serovar typhimurium, s9, 96 h, dose 5-50 µM; how it was run: as §1
[28] = Toxicity in Sprague-Dawley rat assessed as at 1 mg/kg, iv; conditions: in vivo
[29] = Toxicity in Sprague-Dawley rat assessed as at 5 mg/kg, po; conditions: in vivo

Row | SMILES | Activity [1] | Activity [2] | Activity [3] | Activity [4] | Activity [5] | Activity [6] | Activity [7] | Activity [9] | other results
1 | COc1cc2ncnc(Nc3ccc(F)c(Cl)c3)c2cc1OCCCN1CCOCC1 [GEFITINIB] | Non-Toxic | Non-Toxic | Non-Toxic | Non-Toxic | Non-Toxic | Non-Toxic | Non-Toxic | Non-Toxic | Kp uu at 16 h [8]: 0.009
2 | NO [HYDROXYAMINE] | – | – | – | – | – | – | – | – | pKa [10]: 5.9
3 | COc1cc2ncnc(Nc3cccc(Cl)c3F)c2cc1OCCON1CCN(C)CC1 | – | – | – | – | – | – | – | – | Activity [11]: Active; Drug metabolism [12]: < 5%; Activity [13]: Non-Toxic; Activity [14]: Non-Toxic; Activity [15]: Non-Toxic; Activity [16]: Non-Toxic; Activity [17]: Non-Toxic; Activity [18]: Non-Toxic; Activity [19]: Non-Toxic; Activity [20]: Non-Toxic; Activity [21]: Non-Toxic; AUC [22]: 0.866 µM·h; AUC(0-inf) [23]: 0.61 µM·h; Activity [24]: Non-Toxic; Activity [25]: Non-Toxic; AUC(0-inf) [26]: 5.29 µM·h; Activity [27]: Non-Toxic
4 | COc1cc2ncnc(Nc3ccc(F)c(Cl)c3)c2cc1OCCON1CCOCC1 | Non-Toxic | Non-Toxic | Non-Toxic | Non-Toxic | Non-Toxic | Non-Toxic | Non-Toxic | Non-Toxic | –
5 | COc1cc2ncnc(Nc3cccc(Cl)c3F)c2cc1OCCON1CCOCC1 | Non-Toxic | Non-Toxic | Non-Toxic | Non-Toxic | Non-Toxic | Non-Toxic | Non-Toxic | Non-Toxic | Activity [28]: Non-Toxic; Activity [29]: Non-Toxic
